Screening data: PubChem, several laboratories
Compounds with a hit are over-represented: about 3.5% of the library has one in this group of screens.
MEKK2mut PB1 HTS: signal of MEK5 binding to mutant human MEKK2 PB1 domain. actives 0.35% (n = 290,000). percent response, % at 10 µM. bead flow cytometry, Alexa488-MEK5 binding to MEKK2 mutant; in the data active means percent response above about 24%, passing the limit was not always enough
WT yeast gro inh: growth inhibition of WT yeast, mitochondrial fusion screen; mitochondrial fusion phenotypic screen, WT strain; inhibition, % at 10 µM; actives 2.1% (n = 190,000); AID 1362; in the data active means inhibition above about 58%; tested in S. cerevisiae
MEKK2wt PB1 HTS: raises or lowers MEK5 binding to wildtype human MEKK2 PB1 domain | binding response (% of control), % at 10 µM | bead flow cytometry, Alexa488-MEK5 binding to MEKK2 WT; actives lie on both sides | actives 1.1% (n = 290,000) | AID 1531; in the data active means binding response below about 67% or above about 130%
ABCG2 block: blocks JC-1 efflux by human ABCG2 transporter | actives 0.1% (n = 190,000) | inhibition, % at 6.6 µM | AID 1325 | IgMXP3 cells, flow cytometry;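 active means inhibition above 80%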;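 further: 0% = DMSO and 100% = nicardipine control wells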
Target sequence (Q9UNQ0 whole entry, looked up): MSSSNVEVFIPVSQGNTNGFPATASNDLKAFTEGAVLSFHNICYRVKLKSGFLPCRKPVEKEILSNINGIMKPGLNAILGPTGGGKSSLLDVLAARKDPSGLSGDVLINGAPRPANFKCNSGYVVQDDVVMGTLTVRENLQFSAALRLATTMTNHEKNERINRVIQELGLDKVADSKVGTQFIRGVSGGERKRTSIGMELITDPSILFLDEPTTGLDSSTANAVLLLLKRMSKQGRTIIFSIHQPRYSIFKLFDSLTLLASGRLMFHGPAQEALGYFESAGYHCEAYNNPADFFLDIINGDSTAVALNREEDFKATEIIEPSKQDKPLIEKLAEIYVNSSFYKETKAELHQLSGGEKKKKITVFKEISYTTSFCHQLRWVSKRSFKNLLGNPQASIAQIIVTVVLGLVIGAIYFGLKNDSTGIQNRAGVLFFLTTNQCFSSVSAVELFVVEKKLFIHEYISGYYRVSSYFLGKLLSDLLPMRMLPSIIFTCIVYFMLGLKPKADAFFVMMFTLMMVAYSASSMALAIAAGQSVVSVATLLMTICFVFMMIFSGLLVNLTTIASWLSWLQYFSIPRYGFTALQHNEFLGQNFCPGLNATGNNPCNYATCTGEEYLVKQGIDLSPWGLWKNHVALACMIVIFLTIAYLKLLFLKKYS
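Incubation: cells with compound and JC-1, 10 min at 25 °C, rotating, no wash / Test system: IgMXP3 (ABCG2) plus far-red-tagged CCRF-Adr (ABCB1) cells / Compound dosing: one concentration, 6.6 µM final / Also added: JC-1 fluorescent substrate / Evaluation: efflux inhibition in percent versus controls / Detection: flow cytometry, 530 nm JC-1 signal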
ABCB1 inh: human ABCB1 inhibition, ABCG2 as counter-screen | CCRF-Adr cells, JC-1 efflux, flow cytometry | inhibition, % at 6.6 µM | actives 0.067% (n = 190,000) | AID 1326; in the data active means inhibition above about 40%;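 further: 0% = vehicle and 100% = reference inhibitor; higher value means more JC-1 retained so stronger ABCB1 efflux block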
MEKK3 PB1 HTS: raises or lowers MEK5 binding to the human MEKK3 PB1 domain; bead-based flow cytometry, Alexa488-MEK5 binding to MEKK3; actives lie on both sides; 0 = blocked by unlabeled MEK5, 100 = vehicle; binding response (% of control), % at 10 µM; actives 1.4% (n = 290,000); AID 1529;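 active means binding response more than 3 SD above or below the average of its plate-row segment, actives on both sides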;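 further: Alexa488 bead fluorescence after subtracting the streptavidin-only scavenger bead signal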
* marks the source's active call; other numbers are inactive results; . = no result shown; [ ] = remark or other dose.

SMILES	MEKK2mut PB1 HTS	WT yeast gro inh	MEKK2wt PB1 HTS	ABCG2 block	ABCB1 inh	MEKK3 PB1 HTS
Cc1ccc(C2NC(c3ccc(C)cc3)C(C)C(=NO)C2C)cc1 (configuration not stated)	5	83*	102	0	0	104
Nc1ccc(C23CC4CC(CC(CO)(C4)C2)C3)cc1	1	-25	102	7	1	103
CCNC(=O)NC(=O)C(C)Oc1ccc(Br)cc1Br (configuration not stated)	-1	4	95	2	1	87
COC(=O)CSc1nc2cc3c(cc2cc1C)OCO3	-15	70*	61	1	0	68
Cc1cc(N2CCN(c3ccccc3Cl)CC2)n2cc(-c3ccccc3)nc2n1	-17	74*	77	20	6	87
Cc1nc(N)nc(N)c1/C=C/C(C)(C)c1ccc(Cl)cc1	11	69*	132	1	1	101
O=C(c1sc2cc(F)ccc2c1Cl)N1CCN(c2ccccc2)CC1	-2	65*	95	3	13	96
Cc1nc(N2CCCCC2)c2c(C)c(C(=O)Nc3ccccc3C(F)(F)F)sc2n1	-10	66*	80	3	1	96
CC(=O)Nc1cccc2c1C(=O)N(c1cccc(OC(C)=O)c1)C2=O	-14	-16	79	0	0	83
COc1ccc(/C=N\NC(=O)c2cc(O)c(O)c(O)c2)cc1COc1ccc(C(=O)OCC(C)C)cc1	-11	.	80	.	.	97
Cc1ccc2c(CSc3nnc(C4CC4)n3N)cc(=O)oc2c1C	.	96*	.	1	0	.
CCc1ccc(NSc2ccccc2[N+](=O)[O-])cc1	4	80*	98	1	0	103
Cc1ccn(CCC(=O)N2CCc3ccccc32)n1	5	.	98	.	.	98
Clc1cccc(NCc2nnc(SCc3ccc(Cl)cc3Cl)o2)c1	5	62*	101	0	1	86
CCCCCc1ccc(C(=O)CCCC)c(=S)[nH]1	5	66*	102	-1	-2	100
COc1cc(OC)c(C2N(c3ccc(Cl)cc3)C(=O)C3CCCN32)cc1OC (configuration not stated)	13	8	10*	5	0	96
CCN(CC)CCNC(=O)C1CCN(S(=O)(=O)c2c(C)noc2/C=C/c2ccccc2F)CC1	11	.	136*	.	.	107
COc1cc(OC)cc(C(=O)NCc2n[nH]c(=S)n2-c2ccccc2)c1	-2	9	96	-1	0	98
Cc1ccc(NS(=O)(=O)c2cccc(C(=O)N/N=C/c3c(C)nn(-c4ccccc4)c3N3CCCC3)c2)c(C)c1	0	-21	100	13	0	91
CCn1c2ccccc2c2cc(/C=N/NC(=O)c3cccc(C)c3)ccc21	-1	73*	93	-1	-1	97
O=C(Nc1cccc(Cl)c1N1CCCC1)c1ccc(Br)o1	-4	68*	90	7	1	98
c1ccc(CC2CCN(c3ncnc4sccc34)CC2)cc1	-3	63*	102	3	0	100
O=C1c2ccccc2NC(c2ccc(Cl)cc2Cl)N1Cc1ccccc1 (configuration not stated)	-7	81*	91	4	-1	97
COc1ccc(C)cc1S(=O)(=O)N1CCCC(C(=O)NC2CC2)C1 (configuration not stated)	1	.	97	.	.	100
CC1CC(C)CN(c2ncnc3c2cnn3Cc2ccc(Cl)cc2)C1 (configuration not stated)	4	76*	103	40	2	101
SMILES	MEKK2mut PB1 HTS	WT yeast gro inh	MEKK2wt PB1 HTS	ABCG2 block	ABCB1 inh	MEKK3 PB1 HTS
O=C(O)c1cc2c(N3CCC(Cc4ccccc4)CC3)ncnc2s1	-8	-3	96	4	0	96
Fc1cccc(NC(=S)N2CCn3cccc3C2c2cccnc2)c1 (configuration not stated)	-6	5	94	0	0	91
CCc1ccc(-c2nc(CS(=O)CC(=O)NC3CCCCCC3)c(C)o2)cc1 (configuration not stated)	-1	.	98	.	.	99
C=CCNC(=O)COC(=O)/C=C/c1cccs1	-3	-3	95	3	1	95
N#C/C(=C\c1ccccn1)c1nc2ccccc2s1	-7	59*	92	2	0	95
COc1ccc(S(=O)(=O)N(C)CC(=O)NCc2ccco2)cc1OC	-3	.	97	.	.	99
O=C(c1cc2nc(-c3ccccc3)cc(-c3ccccc3)n2n1)N1CCN(C(=O)c2ccco2)CC1	15	26	96	3	5	97
Cc1ccc(-n2nnnc2SCC(=O)N2CCc3ccccc3C2)c(C)c1	5	61*	97	2	1	97
S=c1[nH]cc(-c2ccccc2)n1-c1ccccc1Cl	-2	-1	94	-4	0	100
CC(C)c1ccc2oc(-c3cc(N)ccc3O)nc2c1	0	68*	103	1	0	103
COc1ccc(S(=O)(=O)N2CC3CCCN3c3cc(C(F)(F)F)ccc32)cc1 (configuration not stated)	-1	75*	95	2	0	102
CN(C)C(=O)CSc1nnc(CCCCCNC(=O)OC(C)(C)C)o1	-4	65*	99	1	1	99
O=C(CCCC(=O)N(c1ccc(F)cc1)C(C(=O)NC1CCCC1)c1ccc(O)cc1)Nc1ccccn1 (configuration not stated)	6	.	104	.	.	104
CCC(=O)N1N=C(c2cccs2)CC1c1ccco1 (configuration not stated)	1	-10	13*	0	0	103
NS(=O)(=O)c1ccc(CNC(=S)NC2CCCCC2)cc1	-3	.	94	.	.	97
S=C(Nc1ccc(Nc2ccccc2)cc1)Nc1ccccn1	-4	81*	97	3	1	102
CCC(C)c1ccc(NC(=S)Nc2ccc(OC)c(OC)c2)cc1 (configuration not stated)	-1	72*	108	2	1	105
COC(=O)CCC(=O)N1CCCC(CO)(Cc2ccccc2F)C1 (configuration not stated)	5	.	100	.	.	99
C=CCNC(=S)NN=C1CCCCCCC1	-7	60*	96	1	0	102
O=C(/C=C/c1ccccc1Cl)N(Cc1ccc(Cl)cc1)C1CCS(=O)(=O)C1 (configuration not stated)	-1	53	103	20	4	104
